“Also recorded” adds a separate entry of the source. Marks after values point to notes of the source that are not given here.
Tests used:
[1] = Single-dose plasma pharmacokinetics; type: in vivo, human; settings: for Ratio of dose‐normalized geometric means AUC0‐∞ (90%CI) / Ratio of dose‐normalized geometric means Cmax (90%CI) / half-life: day 1; for half-life / Cmax / Tmax: human, plasma; for half-life: oral, across the 2‐ to 10‐mg dose range; for Cmax / Tmax: po; for Tmax: day 1, median (range); for CL/F: day 1, arithmetic mean (SD)
Summary of the method: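 Fasted healthy Chinese adults took a single oral dose of test compound (2, 4 or 10 mg) with 200 mL water on day 1. Plasma was sampled at 0.5–48 h by LC-MS/MS (K2EDTA plasma, liquid-liquid extraction, validated 0.200–200.00 ng/mL). Noncompartmental Cmax, tmax, AUC0‑∞ and CL/F were derived. A power model gave ratios of dose-normalized geometric means against 2 mg, with 90% CI.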

[2] = Multiple-dose plasma pharmacokinetics; type: in vivo, human; settings: for CL/F / RA (accumulation ratio): day 10, arithmetic mean (SD), N = 8; for Ratio of dose‐normalized geometric means AUCτ,ss (90%CI) / Ratio of dose‐normalized geometric means Cmax,ss (90%CI): multiple dose, day 10
Summary of the method: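 Oral test compound (2, 4, 10 mg) was given once daily on days 4–10 after an overnight fast of at least 10 h. Plasma was sampled predose on days 4–10 to judge steady state, and at 0.5–48 h after the day-10 dose. LC-MS/MS after liquid-liquid extraction from K2EDTA plasma, validated 0.200–200.00 ng/mL. Noncompartmental AUCτ,ss, Cmax,ss, tmax, t½, CL/F and accumulation ratio were derived.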

[3] = Safety and tolerability; type: in vivo, human; settings: for Number of subjects (%) with ≥1 AE, all causalities: single and multiple doses
Summary of the method: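 Fasted healthy Chinese adults received oral test compound (2, 4, 10 mg) or placebo, single dose on day 1 then once daily on days 4–10, blinded and randomized. TEAEs were defined as onset or worsening after dosing and coded by MedDRA term. They were tabulated by treatment, relationship to drug, day of onset and severity. Single 12-lead ECGs, supine/standing blood pressure and pulse rate, and laboratory tests were also recorded.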

[4] = Clinical laboratory tests; type: in vivo, human; settings: for maximum mean decrease in ANC: day 10, 8 hours after dosing; for maximum mean decrease from baseline in ANC: day 1, 8 hours after dosing
Summary of the method: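 Randomized, subject- and investigator-blinded study in healthy Chinese adults (screening ANC ≥2000 cells/μL). Oral dose of 2, 4 or 10 mg test compound or placebo, given after an overnight fast of at least 10 h with 200 mL water, meals 3 h later. Single dose on day 1, then once daily on days 4–10. Clinical laboratory tests were run throughout, and ANC/ALC change was taken from baseline.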

[5] = cited from earlier work
[6] = test system: cytochrome P450 3A4; settings: oxidative metabolism mediated by cytochrome P450 3A4; cited from earlier work
[7] = test system: organic anion transporter 3; settings: in vitro; cited from earlier work
[8] = test system: multidrug and toxin extrusion protein 2‐K; settings: in vitro; cited from earlier work
[9] = test system: P‐glycoprotein; settings: in vitro; cited from earlier work
[10] = test system: breast cancer resistance protein; settings: in vitro; cited from earlier work
[11] = patients weighing <40 kg; cited from earlier work

In the case of `CCS(=O)(=O)N1CC(CC#N)(n2cc(-c3ncnc4[nH]ccc34)cn2)C1` [Baricitinib], the “Ratio of dose‐normalized geometric means AUC0‐∞ (90%CI)” value ([1]; 4 mg vs 2 mg, single dose) is reported as 1.05 (1.00‐1.11), the “Ratio of dose‐normalized geometric means Cmax (90%CI)” value ([1]; 4 mg vs 2 mg, single dose) is reported as 1.09 (0.97‐1.22) and the “Ratio of dose‐normalized geometric means AUC0‐∞ (90%CI)” value ([1]; 10 mg vs 2 mg, single dose) is reported as 1.13 (1.01‐1.26). For the same compound, the “Ratio of dose‐normalized geometric means Cmax (90%CI)” value ([1]; 10 mg vs 2 mg, single dose) was 1.22 (0.94‐1.58), the half-life ([1]; mean t1/2, single dose) was 5.9 to 7.4 h and the half-life ([1]; t1/2, individual values, single dose) was 4.5 to 11.8 h. For the same compound, the Cmax ([1]; 2 mg) was 24.6 ng/mL, the Tmax ([1]; 2 mg, single oral 2 mg, N = 8) was 1 h and the Cmax ([1]; 4 mg) was 51.3 ng/mL. It also gave a Tmax ([1]; 4 mg, single oral 4 mg, N = 9) of 1 h, a Cmax ([1]; 10 mg) of 152 ng/mL and a Tmax ([1]; 10 mg, single oral 10 mg, N = 8) of 0.75 h. The CL/F ([1]; single oral 2 mg, N = 8) was 14.5 (1.76) L/h, the CL/F ([1]; single oral 4 mg, N = 8) was 15.0 (2.48) ^a L/h and the CL/F ([1]; single oral 10 mg, N = 8) was 12.9 (1.24) L/h. For the same compound, the CL/F ([2]; 2 mg once daily) was 13.9 (1.66) L/h, the “RA (accumulation ratio)” value ([2]; 2 mg once daily) was 1.11 (0.11) and the CL/F ([2]; 4 mg once daily) was 15.3 (2.64) L/h. The “RA (accumulation ratio)” value ([2]; 4 mg once daily) was 1.06 (0.20), the “Ratio of dose‐normalized geometric means AUCτ,ss (90%CI)” value ([2]; 4 mg vs 2 mg) was 1.03 (0.97‐1.09) and the “Ratio of dose‐normalized geometric means Cmax,ss (90%CI)” value ([2]; 4 mg vs 2 mg) was 0.99 (0.91‐1.08). The CL/F ([2]; 10 mg once daily) was 13.1 (1.95) L/h, the “RA (accumulation ratio)” value ([2]; 10 mg once daily) was 1.05 (0.07) and the “Ratio of dose‐normalized geometric means AUCτ,ss (90%CI)” value ([2]; 10 mg vs 2 mg) was 1.07 (0.94‐1.23). For the same compound, the “Ratio of dose‐normalized geometric means Cmax,ss (90%CI)” value ([2]; 10 mg vs 2 mg) was 0.99 (0.81‐1.20), the AUC ([2]; human, plasma, oral, 2 mg) was 146 ng·h/mL and the Cmax ([2]; human, plasma, oral, 2 mg) was 28.6 ng/mL. For the same compound, the Tmax ([2]; human, plasma, oral, 2 mg) was 0.5 h, the half-life ([2]; human, plasma, oral, 2 mg) was 5.68 h and the AUC ([2]; human, plasma, oral, 4 mg) was 268 ng·h/mL. The Cmax ([2]; human, plasma, oral, 4 mg) was 49.6 ng/mL, the half-life ([2]; human, plasma, oral, 4 mg) was 7.55 h and the AUC ([2]; human, plasma, oral, 10 mg) was 778 ng·h/mL. The Cmax ([2]; human, plasma, oral, 10 mg) was 138 ng/mL, the half-life ([2]; human, plasma, oral, 10 mg) was 7.39 h and the “Attainment of steady‐state plasma concentrations” value ([2]; once‐daily dosing days 4 through 10, predose samples) was “after the second day of once‐daily dosing; also recorded: after the second once‐daily dose”. For the same compound, the “ALT increased, drug related (number of TEAEs [number of subjects with TEAEs])” value (shortened to “ALT increased, drug related”) ([3]; 2 mg (N = 8)) was 0, the “ANC decreased, drug related (number of TEAEs [number of subjects with TEAEs])” value (“ANC decreased, drug related” for short) ([3]; 2 mg (N = 8)) was 0 and the “AST increased, drug related (number of TEAEs [number of subjects with TEAEs])” value (“AST increased, drug related” below) ([3]; 2 mg (N = 8)) was 0. For the same compound, the “Bilirubin increased, drug related (number of TEAEs [number of subjects with TEAEs])” value (shortened to “Bilirubin increased, drug related”) ([3]; 2 mg (N = 8)) was 0, the “ECG abnormal, drug related (number of TEAEs [number of subjects with TEAEs])” value (shortened to “ECG abnormal, drug related”) ([3]; 2 mg (N = 8)) was 0 and the “Hypotension, drug related (number of TEAEs [number of subjects with TEAEs])” value ([3]; 2 mg (N = 8)) was 0. The “Orthostatic hypotension, drug related (number of TEAEs [number of subjects with TEAEs])” value (“Orthostatic hypotension, drug related” below) ([3]; 2 mg (N = 8)) was 0, the “Overall drug related TEAEs (number of TEAEs [number of subjects with TEAEs])” value (“Overall drug related TEAEs” for short) ([3]; 2 mg (N = 8)) was 0 (0) and the “Total number of TEAEs (all severities were “mild”), n, all causalities” value (shortened to “Total number of TEAEs”) ([3]; 2 mg (N = 8)) was 2. For the same compound, the “Number of subjects (%) with ≥1 AE, all causalities” value (“Number of subjects (%) with ≥1 AE” for short) ([3]; 2 mg (N = 8)) was 1 (12.5), the “ALT increased, drug related” value ([3]; 4 mg (N = 9)) was 1 (1) and the “ANC decreased, drug related” value ([3]; 4 mg (N = 9)) was 1 (1). The “AST increased, drug related” value ([3]; 4 mg (N = 9)) was 1 (1), the “Bilirubin increased, drug related” value ([3]; 4 mg (N = 9)) was 0 and the “ECG abnormal, drug related” value ([3]; 4 mg (N = 9)) was 0. The “Hypotension, drug related (number of TEAEs [number of subjects with TEAEs])” value ([3]; 4 mg (N = 9)) was 0, the “Orthostatic hypotension, drug related” value ([3]; 4 mg (N = 9)) was 0 and the “Overall drug related TEAEs” value ([3]; 4 mg (N = 9)) was 3 (2). For the same compound, the “Total number of TEAEs” value ([3]; 4 mg (N = 9)) was 3, the “Number of subjects (%) with ≥1 AE” value ([3]; 4 mg (N = 9)) was 2 (22.2) and the “ALT increased, drug related” value ([3]; 10 mg (N = 8)) was 2 (2). For the same compound, the “ANC decreased, drug related” value ([3]; 10 mg (N = 8)) was 0, the “AST increased, drug related” value ([3]; 10 mg (N = 8)) was 1 (1) and the “Bilirubin increased, drug related” value ([3]; 10 mg (N = 8)) was 1 (1). For the same compound, the “ECG abnormal, drug related” value ([3]; 10 mg (N = 8)) was 0, the “Hypotension, drug related (number of TEAEs [number of subjects with TEAEs])” value ([3]; 10 mg (N = 8)) was 0 and the “Orthostatic hypotension, drug related” value ([3]; 10 mg (N = 8)) was 1 (1). The “Overall drug related TEAEs” value ([3]; 10 mg (N = 8)) was 5 (4), the “Total number of TEAEs” value ([3]; 10 mg (N = 8)) was 6 and the “Number of subjects (%) with ≥1 AE” value ([3]; 10 mg (N = 8)) was 4 (50.0). For the same compound, the “Severity of TEAEs” value ([3]; all TEAEs reported during the study) was “mild”, the “Serious adverse events (SAEs)” value ([3]; during the study) was “no SAEs reported” and the “12‐lead ECG changes” value ([3]; following administration of baricitinib 2 to 10 mg) was “no clinically significant dose‐dependent ECG changes”. The Tolerability ([3]; single and multiple oral once‐daily doses up to 10 mg) was “generally well tolerated”, the “time for ANC and ALC values to return to baseline postdose” value ([4]; days 1 and 10) was ≤ 24 h and the “maximum mean decrease in ANC” value ([4]; multiple dose 2 mg) was 0.096 GI/L. For the same compound, the “maximum mean decrease in ANC” value ([4]; multiple dose 4 mg) was 0.706 GI/L, the “maximum mean decrease in ANC” value ([4]; multiple dose 10 mg) was 1.443 GI/L and the “time of increase in ALC after dosing” value ([4]; single and multiple doses) was 16 h. For the same compound, the “time of maximum decrease in ANC after dosing” value ([4]; single and multiple doses) was 8 h, the “maximum mean decrease from baseline in ANC” value ([4]; single dose 2 mg) was 0.616 GI/L and the “maximum mean decrease from baseline in ANC” value ([4]; single dose 4 mg) was 0.808 GI/L. For the same compound, the “maximum mean decrease from baseline in ANC” value ([4]; single dose 10 mg) was 1.706 GI/L, the “excreted in the urine in an unchanged form” value [5] was ~75% and the mean renal clearance [5] was ~12 L/h^2. The “oral‐dose clearance” value [5] was 17 L/h, the “mean terminal‐phase t1/2” value ([5]; healthy White subjects, noncompartmental PK method) was “approximately 8 hours” and the “geometric mean terminal‐phase disposition half‐life (t1/2)” value ([5]; healthy White volunteers) was “about 8 hours”. For the same compound, the “dose identified as undergoing biotransformation” value [6] was < 10%, the transporter substrate [7] was “substrate” and the transporter substrate [8] was “substrate”. The transporter substrate [9] was “substrate”, the transporter substrate [10] was “substrate” and the “t1/2 compared with adult populations” value [11] was “substantially shorter”.
